The values that follow come from ChEMBL document CHEMBL1140194, “Convenient access to 1,3,4-trisubstituted pyrazoles carrying 5-nitrothiophene moiety via 1,3-dipolar cycloaddition of sydnones with acetylenic ketones and their antimicrobial evaluation” (2008).

≈ marks a conversion by molar mass, not a printed value.

Format in all cases: functional
In test [1] the test system is Candida albicans. Put plainly: Antimicrobial activity against Candida albicans NCIM 3100 after 16 to 18 hrs by serial dilution method. The method in brief: (§1)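 Compounds were dissolved in dimethylformamide as stock. An 18-h broth culture was inoculated by loop into nutrient broth and grown 4 h at 37 °C. Stock was serially diluted by 0.5 mL transfers across tubes 1–10, with tube 11 as growth control. About 0.5 mL diluted culture was added per tube, then incubated at 37 °C for 16–18 h. Reference drugs: nitrofurazone for bacteria, fluconazole for Candida.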

Test [2] relates to Bacillus subtilis. Put plainly: Antimicrobial activity against Bacillus subtilis after 16 to 18 hrs by serial dilution method. The method in brief: as §1
For test [3], the system named is Escherichia coli. The test can be described thus: Antimicrobial activity against sEscherichia coli ATCC 25922 after 16 to 18 hrs by serial dilution method. The essentials:
as §1

For test [4], the system named is Staphylococcus aureus. The test can be described thus: Antimicrobial activity against Staphylococcus aureus ATCC 25923 after 16 to 18 hrs by serial dilution method. The essentials:
as §1

Test [5] deals with Pseudomonas aeruginosa. Put plainly: Antimicrobial activity against sPseudomonas aeruginosa ATCC 27853 after 16 to 18 hrs by serial dilution method. The method in brief:
as §1

For orientation: MIC means the lowest concentration found to suppress growth. Read a low MIC as a more susceptible organism. Consider `OC(Cn1cncn1)(Cn1cncn1)c1ccc(F)cc1F` [FLUCONAZOLE], for which the MIC in test [1] is 0.25 µg/mL (≈ 0.816 µM).

For `O=C(c1ccccc1)c1cn(-c2ccccc2)nc1-c1ccc([N+](=O)[O-])s1`, the MIC in test [2], in test [1], in test [3], in test [4] and in test [5] was 0.25 µg/mL (≈ 0.666 µM) in each case.

In the case of `COc1ccc(-n2cc(C(=O)c3ccccc3)c(-c3ccc([N+](=O)[O-])s3)n2)cc1`, the MIC in test [2], in test [1], in test [3], in test [4] and in test [5] was 0.25 µg/mL (≈ 0.617 µM) throughout.

As for `COc1ccc(-n2cc(C(=O)c3ccc(C)cc3)c(-c3ccc([N+](=O)[O-])s3)n2)cc1`, the MIC in test [2], in test [1], in test [3], in test [4] and in test [5] was 0.25 µg/mL (≈ 0.596 µM) in each case.

For `Cc1ccc(C(=O)c2cn(-c3ccc(C)cc3)nc2-c2ccc([N+](=O)[O-])s2)cc1`, the MIC in test [2], in test [1], in test [3], in test [4] and in test [5] was 0.125 µg/mL (≈ 0.31 µM) throughout.

`COc1ccc(C(=O)c2cn(-c3ccccc3)nc2-c2ccc([N+](=O)[O-])s2)cc1`: the MIC in test [2], in test [1], in test [3], in test [4] and in test [5] was 0.25 µg/mL (≈ 0.617 µM) each time.

Consider `Cc1ccc(-n2cc(C(=O)c3ccc(Cl)cc3)c(-c3ccc([N+](=O)[O-])s3)n2)cc1`, for which the minimal inhibitory concentration (MIC) in test [2], in test [1], in test [3], in test [4] and in test [5] was 0.125 µg/mL (≈ 0.295 µM) each time.

Turning to `Cc1ccc(C(=O)c2cn(-c3ccccc3)nc2-c2ccc([N+](=O)[O-])s2)cc1`, the minimal inhibitory concentration (MIC) in test [2], in test [1], in test [3], in test [4] and in test [5] was 0.25 µg/mL (≈ 0.642 µM) throughout.

For the compound `O=C(c1ccc(Cl)cc1)c1cn(-c2ccccc2)nc1-c1ccc([N+](=O)[O-])s1`, the MIC in test [2], in test [1], in test [3], in test [4] and in test [5] was 0.125 µg/mL (≈ 0.305 µM) each time.

As to `Cc1ccc(-n2cc(C(=O)c3ccccc3)c(-c3ccc([N+](=O)[O-])s3)n2)cc1`, the minimum inhibitory concentration (MIC) in test [2], in test [1], in test [3], in test [4] and in test [5] was 0.25 µg/mL (≈ 0.642 µM) in each case.

Consider `COc1ccc(-n2cc(C(=O)c3ccc(Cl)cc3)c(-c3ccc([N+](=O)[O-])s3)n2)cc1`, for which the minimum inhibitory concentration (MIC) in test [2] came to 0.25 µg/mL (≈ 0.568 µM); in test [1], 0.125 µg/mL (≈ 0.284 µM); in test [3] it was 0.25 µg/mL (≈ 0.568 µM); in test [4], 0.25 µg/mL (≈ 0.568 µM); in test [5], 0.25 µg/mL (≈ 0.568 µM).

As for `NC(=O)N/N=C/c1ccc([N+](=O)[O-])o1` [NITROFURAZONE], the MIC in test [2], in test [3], in test [4] and in test [5] was 0.25 µg/mL (≈ 1.26 µM) in each case.
